From ChEMBL document CHEMBL4002604, “Evaluation of biological properties of 3,3',4,4'-benzophenonetetracarboxylic dianhydride derivatives and their ability to inhibit hexokinase activity” (2017)
Active and inactive are the calls of the source. The calls are words filed in the database; no cut-off is given here.

How the values were obtained:
P19 [1] = assay: Cytotoxicity against differentiated mouse P19 cells assessed as cell mass at 1 to 100 uM after 48 hrs by SRB assay relative to control; type: functional
Procedure, shortened: (§1)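 Cell mass by SRB assay in P19 cells (CRL-1825), either undifferentiated (P19SCs) or differentiated (P19dCs). Cells exposed to 1, 10 or 100 µM for 24, 48 or 72 h. Values expressed relative to untreated control. Means ± SD from at least 4 independent measurements, 6 repeats each. Significance vs control at p<0.05.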

P19 [2] = assay: Cytotoxicity against differentiated mouse P19 cells assessed as metabolic activity at 1 to 100 uM after 24 hrs by resazurin assay relative to control; type: functional
Procedure, shortened: (§2)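 Metabolic activity by resazurin reduction in undifferentiated (P19SCs) or differentiated (P19dCs) P19 cells. Exposure to 1, 10 or 100 µM for 24, 48 or 72 h. Read-out relative to untreated control. Significance vs control at p<0.05.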

P19 [3] = assay: Cytotoxicity against undifferentiated mouse P19 cells assessed as cell mass at 1 to 100 uM after 48 hrs by SRB assay relative to control; type: functional; procedure, shortened: as §1
[4] = target: T1, Hexokinase-2 (Mus musculus) (UniProt O08528); assay: Inhibition of HK2 isolated from mouse undifferentiated P19 cell lysates at […] using [U-14C]-labeled glucose as substrate in presence of ATP and NADP by G6PD enzyme coupled spectrophotometric assay
T1 sequence (whole entry): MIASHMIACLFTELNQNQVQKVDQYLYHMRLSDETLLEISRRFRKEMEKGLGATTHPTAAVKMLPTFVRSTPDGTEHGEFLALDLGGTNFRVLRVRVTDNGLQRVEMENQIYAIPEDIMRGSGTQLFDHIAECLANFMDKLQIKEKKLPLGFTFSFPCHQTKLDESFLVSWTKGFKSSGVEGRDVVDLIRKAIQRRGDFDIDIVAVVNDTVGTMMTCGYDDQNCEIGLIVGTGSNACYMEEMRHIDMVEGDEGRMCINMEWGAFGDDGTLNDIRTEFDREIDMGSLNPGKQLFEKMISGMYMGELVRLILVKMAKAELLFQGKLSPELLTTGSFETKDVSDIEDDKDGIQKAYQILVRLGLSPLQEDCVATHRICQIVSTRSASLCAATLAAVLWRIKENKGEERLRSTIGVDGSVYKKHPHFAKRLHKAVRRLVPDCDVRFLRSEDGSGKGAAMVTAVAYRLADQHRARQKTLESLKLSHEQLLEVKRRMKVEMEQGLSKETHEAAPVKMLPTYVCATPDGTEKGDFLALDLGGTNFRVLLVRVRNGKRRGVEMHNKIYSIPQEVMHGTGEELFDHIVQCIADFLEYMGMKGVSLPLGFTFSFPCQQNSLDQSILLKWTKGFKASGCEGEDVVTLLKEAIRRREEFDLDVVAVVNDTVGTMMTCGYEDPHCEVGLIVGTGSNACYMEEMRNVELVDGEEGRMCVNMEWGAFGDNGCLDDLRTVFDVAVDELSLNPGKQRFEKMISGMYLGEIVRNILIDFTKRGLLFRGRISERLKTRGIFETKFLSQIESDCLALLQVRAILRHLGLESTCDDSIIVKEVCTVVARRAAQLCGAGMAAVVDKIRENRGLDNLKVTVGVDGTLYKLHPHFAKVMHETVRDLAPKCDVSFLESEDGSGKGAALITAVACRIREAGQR
Procedure, shortened: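 Hexokinase activity measured in supernatant of freshly prepared, centrifuged lysates of undifferentiated P19 cells. Buffer was 100 mM Tris-HCl pH 8.0 with 0.5 mM EDTA, 10 mM MgCl2, 2 mM glucose, 0.1 mM NADP and 0.1 U/ml G6PD. After 10 min preincubation at 37°C, 10 mM ATP was added to start the reaction. NADPH formation was followed at 340 nm. Four independent experiments, ≥4 repeats each.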

P19 [5] = assay: Cytotoxicity against undifferentiated mouse P19 cells assessed as metabolic activity at 1 to 100 uM after 24 hrs by resazurin assay relative to control; type: functional; procedure, shortened: as §2
P19 [6] = assay: Cytotoxicity against differentiated mouse P19 cells assessed as metabolic activity at 1 to 100 uM after 48 hrs by resazurin assay relative to control; type: functional; procedure, shortened: as §2
P19 [7] = assay: Cytotoxicity against undifferentiated mouse P19 cells assessed as metabolic activity at 1 to 100 uM after 48 hrs by resazurin assay relative to control; type: functional; procedure, shortened: as §2
P19 [8] = assay: Cytotoxicity against undifferentiated mouse P19 cells assessed as cell mass at 1 to 100 uM after 72 hrs by SRB assay relative to control; type: functional; procedure, shortened: as §1
P19 [9] = assay: Cytotoxicity against differentiated mouse P19 cells assessed as cell mass at 1 to 100 uM after 24 hrs by SRB assay relative to control; type: functional; procedure, shortened: as §1
P19 [10] = assay: Cytotoxicity against undifferentiated mouse P19 cells assessed as metabolic activity at 1 to 100 uM after 72 hrs by resazurin assay relative to control; type: functional; procedure, shortened: as §2
P19 [11] = assay: Cytotoxicity against undifferentiated mouse P19 cells assessed as cell mass at 1 to 100 uM after 24 hrs by SRB assay relative to control; type: functional; procedure, shortened: as §1
P19 [12] = assay: Cytotoxicity against differentiated mouse P19 cells assessed as metabolic activity at 1 to 100 uM after 72 hrs by resazurin assay relative to control; type: functional; procedure, shortened: as §2
P19 [13] = assay: Cytotoxicity against differentiated mouse P19 cells assessed as cell mass at 1 to 100 uM after 72 hrs by SRB assay relative to control; type: functional; procedure, shortened: as §1
P19 [14] = assay: Cytotoxicity against undifferentiated mouse P19 cells assessed as mitochondrial superoxide anion level at 1 uM after 24 hrs by MitoSox dye based fluorescence assay relative to control; type: functional
Procedure, shortened: (§3)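 Undifferentiated (P19SCs) or differentiated (P19dCs) P19 cells incubated 24 or 72 h with 1 or 100 µM. Mitochondrial membrane potential and mitochondrial superoxide levels measured and expressed relative to untreated control. Means ± SD from 4 independent measurements, at least 4 repeats each. Significance at p<0.05.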

P19 [15] = assay: Cytotoxicity against differentiated mouse P19 cells assessed as mitochondrial superoxide anion level at 100 uM after 24 hrs by MitoSox dye based fluorescence assay relative to control; type: functional; procedure, shortened: as §3
P19 [16] = assay: Cytotoxicity against undifferentiated mouse P19 cells assessed as mitochondrial membrane potential at 1 uM after 72 hrs by TMRF dye based fluorescence assay relative to control; type: functional; procedure, shortened: as §3
P19 [17] = assay: Cytotoxicity against undifferentiated mouse P19 cells assessed as mitochondrial superoxide anion level at 1 uM after 72 hrs by MitoSox dye based fluorescence assay relative to control; type: functional; procedure, shortened: as §3
P19 [18] = assay: Cytotoxicity against undifferentiated mouse P19 cells assessed as mitochondrial membrane potential at 1 uM after 24 hrs by TMRF dye based fluorescence assay relative to control; type: functional; procedure, shortened: as §3
P19 [19] = assay: Cytotoxicity against undifferentiated mouse P19 cells assessed as mitochondrial membrane potential at 100 uM after 72 hrs by TMRF dye based fluorescence assay relative to control; type: functional; procedure, shortened: as §3
P19 [20] = assay: Cytotoxicity against differentiated mouse P19 cells assessed as mitochondrial superoxide anion level at 1 uM after 24 hrs by MitoSox dye based fluorescence assay relative to control; type: functional; procedure, shortened: as §3
P19 [21] = assay: Cytotoxicity against undifferentiated mouse P19 cells assessed as mitochondrial superoxide anion level at 100 uM after 24 hrs by MitoSox dye based fluorescence assay relative to control; type: functional; procedure, shortened: as §3
P19 [22] = assay: Cytotoxicity against differentiated mouse P19 cells assessed as mitochondrial superoxide anion level at 1 uM after 72 hrs by MitoSox dye based fluorescence assay relative to control; type: functional; procedure, shortened: as §3
P19 [23] = assay: Cytotoxicity against differentiated mouse P19 cells assessed as mitochondrial membrane potential at 100 uM after 24 hrs by TMRF dye based fluorescence assay relative to control; type: functional; procedure, shortened: as §3
P19 [24] = assay: Cytotoxicity against undifferentiated mouse P19 cells assessed as mitochondrial membrane potential at 100 uM after 24 hrs by TMRF dye based fluorescence assay relative to control; type: functional; procedure, shortened: as §3
P19 [25] = assay: Cytotoxicity against differentiated mouse P19 cells assessed as mitochondrial superoxide anion level at 100 uM after 72 hrs by MitoSox dye based fluorescence assay relative to control; type: functional; procedure, shortened: as §3
P19 [26] = assay: Cytotoxicity against differentiated mouse P19 cells assessed as mitochondrial membrane potential at 100 uM after 72 hrs by TMRF dye based fluorescence assay relative to control; type: functional; procedure, shortened: as §3
P19 [27] = assay: Cytotoxicity against differentiated mouse P19 cells assessed as mitochondrial membrane potential at 1 uM after 72 hrs by TMRF dye based fluorescence assay relative to control; type: functional; procedure, shortened: as §3
P19 [28] = assay: Cytotoxicity against undifferentiated mouse P19 cells assessed as mitochondrial superoxide anion level at 100 uM after 72 hrs by MitoSox dye based fluorescence assay relative to control; type: functional; procedure, shortened: as §3
P19 [29] = assay: Cytotoxicity against differentiated mouse P19 cells assessed as mitochondrial membrane potential at 1 uM after 24 hrs by TMRF dye based fluorescence assay relative to control; type: functional; procedure, shortened: as §3

Row | SMILES | Activity (P19 [1]) | Activity (P19 [2]) | Activity (P19 [3]) | Activity (P19 [5]) | Activity (P19 [6]) | Activity (P19 [7]) | Activity (P19 [8]) | Activity (P19 [9]) | Activity (P19 [10]) | Activity (P19 [11]) | Activity (P19 [12]) | Activity (P19 [13]) | also measured
1 | OC[C@H]1OC(O)C[C@@H](O)[C@@H]1O (some centres not stated) | 93.6% | 90.5% | 99.6% | 100.1% | 101.7% | 91.2% | 103.8% | 90.5% | 101.3% | 120.4% | 94.4% | 97.4% | inhibition [4]: Active
2 | O=C(c1ccc2c(c1)C(=O)N(c1c[nH]c(=O)[nH]c1=O)C2=O)c1ccc2c(c1)C(=O)N(c1c[nH]c(=O)[nH]c1=O)C2=O | 88.2% | 116.3% | 99.4% | 113.8% | 105.3% | 103.2% | 97.4% | 95.8% | 109.6% | 115.2% | 105% | 90.8% | 
3 | O=C(c1ccc2c(c1)C(=O)N(CCCO)C2=O)c1ccc2c(c1)C(=O)N(CCCO)C2=O | 97.9% | 100.1% | 101.5% | 105% | 101.1% | 98.1% | 100% | 110.6% | 100% | 106% | 98.1% | 94.7% | 
4 | O=C(c1ccc2c(c1)C(=O)N(c1nc[nH]n1)C2=O)c1ccc2c(c1)C(=O)N(c1nc[nH]n1)C2=O | 96% | 114% | 77.6% | 92.7% | 96.1% | 94% | 45.5% | 93.3% | 53.2% | 81.2% | 86.5% | 82% | 
5 | O=C(c1ccc2c(c1)C(=O)N(c1ccc(O)cc1)C2=O)c1ccc2c(c1)C(=O)N(c1ccc(O)cc1)C2=O | 48.5% | 96.2% | 81.8% | 88.5% | 87.4% | 74.4% | 86.8% | 86.7% | 79.9% | 90.2% | 93.8% | 30.9% | Activity (P19 [14]): 72.1%; Activity (P19 [15]): 113.2%; Activity (P19 [16]): 93%; Activity (P19 [17]): 78.4%; Activity (P19 [18]): 176.1%; Activity (P19 [19]): 116.7%; Activity (P19 [20]): 75.8%; Activity (P19 [21]): 106.6%; Activity (P19 [22]): 138%; Activity (P19 [23]): 65.8%; Activity (P19 [24]): 206.6%; Activity (P19 [25]): 118.8%; Activity (P19 [26]): 136.6%; Activity (P19 [27]): 144.7%; Activity (P19 [28]): 72.5%; Activity (P19 [29]): 110.6%
6 | O=C(c1ccc2c(c1)C(=O)N(c1ccccc1O)C2=O)c1ccc2c(c1)C(=O)N(c1ccccc1O)C2=O | 93% | 105% | 102% | 103.5% | 105.3% | 99.7% | 106.5% | 95.6% | 101.2% | 103.6% | 99.4% | 79.8% | Activity (P19 [14]): 108.7%; Activity (P19 [15]): 168%; Activity (P19 [16]): 81.9%; Activity (P19 [17]): 115.4%; Activity (P19 [18]): 82.2%; Activity (P19 [19]): 81.6%; Activity (P19 [20]): 111.1%; Activity (P19 [21]): 108.3%; Activity (P19 [22]): 97.8%; Activity (P19 [23]): 112%; Activity (P19 [24]): 89.6%; Activity (P19 [25]): 86%; Activity (P19 [26]): 93.3%; Activity (P19 [27]): 89.4%; Activity (P19 [28]): 129.9%; Activity (P19 [29]): 117.8%
7 | O=C(c1ccc2c(c1)C(=O)N(CCO)C2=O)c1ccc2c(c1)C(=O)N(CCO)C2=O | 108.4% | 113.3% | 92.4% | 101.5% | 103.7% | 107.8% | 106.7% | 96.2% | 113.8% | 83.9% | 99.4% | 80.5% | 
